According to ChEMBL document CHEMBL1151166, “Structures of new sesquiterpenes and hepatoprotective constituents from the Egyptian herbal medicine Cyperus longus” (J Nat Prod, 2004):

Columns and labels:
[1] = test system: Hepatocyte; test: Hepatoprotective activity in ddY mouse hepatocytes assessed as inhibition of D-galactosamine-induced cytotoxicity at 3 uM after 44 hrs by MTT assay relative to control; format: functional
How it was run: (§1)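 Cells then exposed to D-GalN (2 mM) plus test sample for 44 h. MTT was added for 4 h. Formazan was dissolved in acidic 2-propanol and read at 562 nm (reference 660 nm). Inhibition (%) = (sample − control)/(normal − control) × 100. Values are means ± SEM.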

[2] = test system: Hepatocyte; test: Hepatoprotective activity in ddY mouse hepatocytes assessed as inhibition of D-galactosamine-induced cytotoxicity at 10 uM after 44 hrs by MTT assay relative to control; format: functional; how it was run: as §1
[3] = test system: Hepatocyte; test: Hepatoprotective activity in ddY mouse hepatocytes assessed as inhibition of D-galactosamine-induced cytotoxicity at 30 uM after 44 hrs by MTT assay relative to control; format: functional; how it was run: as §1
[4] = test system: Hepatocyte; test: Hepatoprotective activity in ddY mouse hepatocytes assessed as inhibition of D-galactosamine-induced cytotoxicity at 100 uM after 44 hrs by MTT assay relative to control; format: functional; how it was run: as §1
[5] = test system: Hepatocyte; test: Hepatoprotective activity in ddY mouse hepatocytes assessed as inhibition of D-galactosamine-induced cytotoxicity after 44 hrs by MTT assay relative to control; format: functional, cell-based; how it was run: as §1

Compound: CC1(C)CC2[C@H]1CC[C@@]1(C)OC[C@]2(O)CC[C@@H]1O (stereo partly specified)
- inhibition at 3 µM [1]: 12.5%
- inhibition at 10 µM [2]: 14.3%
- inhibition at 30 µM [3]: 24.8%
- inhibition at 100 µM [4]: 36.4%

Compound: C=C(C)[C@@H]1CC[C@@H](C)[C@]2(O)CC[C@](C)(O)C(=O)[C@@H]12 [CYPERUSOL D]
- inhibition at 3 µM [1]: -3.6%
- inhibition at 10 µM [2]: 2.6%
- inhibition at 30 µM [3]: 31.9%
- inhibition at 100 µM [4]: 46.1%

Compound: CC1(C)CC2[C@H]1CC[C@@]1(C)O[C@]2(CO)CC[C@H]1O (stereo partly specified)
- inhibition at 3 µM [1]: 5.7%
- inhibition at 10 µM [2]: 10.4%
- inhibition at 30 µM [3]: 19.9%
- inhibition at 100 µM [4]: 45.9%

Compound: C=C(C)[C@@H]1CC[C@@]2(C)[C@H](O)CC[C@@](C)(O)[C@@H]2C1 [CYPERUSOL C]
- inhibition at 3 µM [1]: 6.3%
- inhibition at 10 µM [2]: 8.1%
- inhibition at 30 µM [3]: 28.4%
- inhibition at 100 µM [4]: 29.9%

Compound: CC1(C)C[C@@H]2[C@@H]1CC[C@@]1(C)C[C@]2(O)CC[C@@H]1O
- inhibition at 3 µM [1]: 6.3%
- inhibition at 10 µM [2]: 16.8%
- inhibition at 30 µM [3]: 26.7%
- inhibition at 100 µM [4]: 51.7%
- IC50 [5]: 100 µM

Compound: C=C(C)[C@@H]1CC[C@]2(C)C(=C(C)C(=O)C[C@H]2O)C1 [LIGUCYPERONOL]
- inhibition at 3 µM [1]: 5.5%
- inhibition at 10 µM [2]: 13.9%
- inhibition at 30 µM [3]: 12.6%
- inhibition at 100 µM [4]: 46.7%

Compound: C=C1C/C=C/C(C)(C)C[C@@H](O)/C(C)=C\C[C@@H]1O
- inhibition at 3 µM [1]: 11.6%
- inhibition at 10 µM [2]: 25.6%
- inhibition at 30 µM [3]: 47.5%
- inhibition at 100 µM [4]: 80.8%
- IC50 [5]: 27 µM

Compound: CC1=C[C@H]2[C@H](C(C)C)CC[C@](C)(O)[C@H]2C[C@H]1O
- inhibition at 3 µM [1]: -2.3%
- inhibition at 10 µM [2]: 3.7%
- inhibition at 30 µM [3]: 9.3%
- inhibition at 100 µM [4]: 15.2%

Compound: C=C(C)[C@@H]1CC[C@@H](C)[C@@]2(O)CC(=O)C(C)=C2C1
- inhibition at 3 µM [1]: -4.5%
- inhibition at 10 µM [2]: -1.1%
- inhibition at 30 µM [3]: 13.5%
- inhibition at 100 µM [4]: 58%
- IC50 [5]: 83 µM

Compound: COc1cc(C2Oc3cc([C@H]4Oc5cc(O)cc(O)c5C(=O)[C@@H]4O)ccc3OC2CO)ccc1O (stereo partly specified) [SILIBININ]
- inhibition at 3 µM [1]: 4.8%
- inhibition at 10 µM [2]: 7.7%
- inhibition at 30 µM [3]: 45.2%
- inhibition at 100 µM [4]: 77%
- IC50 [5]: 41 µM

Compound: C=C(C)C(CCC(C)=O)CC1=C(C)CCC1=O (stereo unspecified) [MANDASSIDIONE]
- inhibition at 3 µM [1]: -0.1%
- inhibition at 10 µM [2]: 7.7%
- inhibition at 30 µM [3]: 14.7%
- inhibition at 100 µM [4]: 21.6%

Compound: C/C1=C\CC(C)(C)[C@@H](O)[C@H]2C[C@@]2(C)[C@@H](O)CC1
- inhibition at 3 µM [1]: 5.9%
- inhibition at 10 µM [2]: 16.6%
- inhibition at 30 µM [3]: 37.3%
- inhibition at 100 µM [4]: 54.8%
- IC50 [5]: 70 µM

Compound: C=C(C)C(CC[C@H](C)O)CC1=C(C)CCC1=O (stereo partly specified) [CYPERUSOL B1]
- inhibition at 3 µM [1]: 3%
- inhibition at 10 µM [2]: 20.4%
- inhibition at 30 µM [3]: 22.7%
- inhibition at 100 µM [4]: 34.7%

Compound: C=C(C)[C@@H]1CC[C@](C)(O)[C@H]2CC[C@](C)(O)[C@H]2C1 [GUAIDIOL]
- inhibition at 3 µM [1]: 2.6%
- inhibition at 10 µM [2]: 10.4%
- inhibition at 30 µM [3]: 20.3%
- inhibition at 100 µM [4]: 35.4%

Compound: CC1(C)C[C@@H]2O[C@@]2(C)CC[C@H]2O[C@]2(C)C[C@@H]2O[C@H]21
- inhibition at 3 µM [1]: 6.9%
- inhibition at 10 µM [2]: 9.7%
- inhibition at 30 µM [3]: 25.7%
- inhibition at 100 µM [4]: 51.1%
- IC50 [5]: 95 µM

Compound: CC(C)(O)[C@@H]1CC=C(CO)CC1
- inhibition at 3 µM [1]: -1.5%
- inhibition at 10 µM [2]: 1.7%
- inhibition at 30 µM [3]: 16.7%
- inhibition at 100 µM [4]: 53.3%
- IC50 [5]: 90 µM

Compound: C=C(C)C(CC[C@@H](C)O)CC1=C(C)CCC1=O (stereo partly specified) [CYPERUSOL B2]
- inhibition at 3 µM [1]: 4.4%
- inhibition at 10 µM [2]: 6.5%
- inhibition at 30 µM [3]: -1.4%
- inhibition at 100 µM [4]: 19.9%

Compound: C=C(C)[C@@H]1CC[C@](C)(O)C2=C(C1)[C@](C)(O)CC2=O [CYPERUSOL A1]
- inhibition at 3 µM [1]: 2.2%
- inhibition at 10 µM [2]: 5.6%
- inhibition at 30 µM [3]: 9.5%
- inhibition at 100 µM [4]: 16.5%

Compound: CC1(C)C[C@H](O)[C@]23CC[C@@H](O)[C@@](C)(CC[C@@H]12)C3 [CLOVANEDIOL]
- inhibition at 3 µM [1]: 3.6%
- inhibition at 10 µM [2]: 13.6%
- inhibition at 30 µM [3]: 32.3%
- inhibition at 100 µM [4]: 40.2%

Compound: CC1=CCC(C(C)(C)O)CC1O (stereo unspecified) [SOBREROL]
- inhibition at 3 µM [1]: 5.5%
- inhibition at 10 µM [2]: 8.9%
- inhibition at 30 µM [3]: 15.9%
- inhibition at 100 µM [4]: 23.7%

Compound: CC1(C)C[C@H]2[C@H]1[C@H]1C[C@@]1(C)[C@H](O)CC[C@]2(C)O [TRICYCLOHUMULADIOL]
- inhibition at 3 µM [1]: 10.9%
- inhibition at 10 µM [2]: 16.1%
- inhibition at 30 µM [3]: 22.1%
- inhibition at 100 µM [4]: 37.7%
